# HKDC1 act: activators of human hexokinase HKDC1 | recombinant HKDC1, G6PDH/diaphorase resazurin fluorescence; stronger effect = lower value | activity change, negative = activation, % at 20 µM | 340,000 tested, 0.056% active | AID 493187;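 active means activation of 40% or more at 20 µM, a change of -40% or lower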
#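 Material – in-house human HKDC1 enzyme, G6PDH and diaphorase coupling enzymes · Input – HKDC1 at 5 µg/mL final · Buffer or medium – pH 8.0 Tris with MgCl2 · Dosing – single compound dose of 20 µM, 1% DMSO final · Incubation – 90 min, room temperature · Technique – resorufin fluorescence from 100 µM resazurin, NADP 1 mM, Ex 525/Em 613 nm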
# Numbers without * were called inactive. Not all results are given here.
SMILES,HKDC1 act
COc1ccc(N=C2C(=S)N(c3ccc(OC)cc3)C(=NS(=O)(=O)c3ccccc3)N2c2ccccc2)cc1,-69*
Cc1ccc2oc(C(=O)N3CCC(N4CCSCC4)CC3)c(C)c2c1,35
O=C(O)c1ccc(NC2=C/C(=N/S(=O)(=O)c3ccccc3)c3ccccc3C2=O)cc1,72
O=S(=O)(Nc1ccc(O)c2ccccc12)c1ccc(F)cc1,43
O=S(=O)(c1ccc(NC(=S)NN=C(Cc2ccccc2)Cc2ccccc2)cc1)N1CCOCC1,-47*
O=C(O)c1ccc2ncsc2c1,41
COc1ccc(-c2[nH]c(-c3ccc(SC)cc3)nc2SCC(=O)Nc2nccs2)cc1,-54*
O=S(=O)(O)c1cc(O)c2ccc(Nc3ccccc3)cc2c1,50
O=C(Sc1nnc(-c2ccccc2)o1)N1c2ccccc2Sc2ccccc21,37
Cc1nc(COC(=O)c2cc(O)c3ccccc3c2O)cs1,60
COc1cc(/C=C2\SC(c3ccc(C)cc3)=NC2=O)cc(OC)c1O,48
COc1ccc2c(c1)C(=NNC(=O)c1ccccn1)c1cc(OC)ccc1-2,42
Oc1ccc2ccccc2c1C=Nc1ccccc1Br,38
COc1cc(-c2ccc(Nc3ccccc3C(=O)O)c(OC)c2)ccc1Nc1ccccc1C(=O)O,42
CCOC(=O)c1c(C)[nH]c(C2=NNC(=Nc3ccccc3OC)SC2)c1C,-165*
O=C1C(=C(I)I)c2ccccc2-c2ccccc21,61
O=C1NC(=S)S/C1=C\C=C\c1ccc([N+](=O)[O-])o1,38
Cc1nc2c3cc(F)ccc3n(Cc3ccccc3)c2s1,-60*
FC(F)Sc1ccc(N=C2NN=C(c3ccc4c(c3)OCCO4)CS2)cc1,-101*

# Screening results: PubChem, Sanford-Burnham Center for Chemical Genomics
